Laboratory results taken from ChEMBL document CHEMBL4390685, “Synthesis, antibacterial and cytotoxic evaluation of flavipucine and its derivatives” (Bioorg Med Chem Lett, 2019).
≈ marks a conversion by molar mass, not a printed value. Calls of active or inactive are those of the source. No cut-off for these calls is given here.

Columns and labels:
HL-60 [1] = assay: Cytotoxicity against human HL60 cells assessed as reduction in cell viability incubated for 48 hrs by WST8 dye based assay; format: functional; details: HL-60, 48 h
Method in brief: (§1)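 Suspension leukemia lines (HL-60 promyelocytic, Jurkat T-ALL) exposed to a range of concentrations for 48 h. Viability read by WST-8. IC50 is the concentration giving 50% loss of viability, mean ± SD of triplicates. SN-38 served as positive control.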

Bacillus subtilis [2] = assay: Antibacterial activity against Bacillus subtilis NBRC 3134 after 18 hrs by broth microdilution method; format: functional; details: NBRC 3134, 18 h
Method in brief: (§2)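 Broth microdilution run to CLSI standard methods. MIC taken as the lowest concentration inhibiting growth. Ampicillin and chloramphenicol served as positive controls. Compounds were tested up to 128 µg/mL.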

Bacillus subtilis [3] = assay: Bactericidal activity against Bacillus subtilis NBRC 3134 incubated for 18 hrs followed by inoculums transfer to MHA plate and further incubated for 24 hrs; format: functional
Method in brief: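 MBC determined per CLSI methods following broth microdilution MIC testing. Ampicillin and chloramphenicol served as positive controls.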

TE-8 = assay: Cytotoxicity against human TE8 cells assessed as reduction in cell viability incubated for 48 hrs by WST8 dye based assay; format: functional; details: TE-8, 48 h
Method in brief: (§3)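 Adherent human cancer lines (A549 lung, HCT116 colon, HeLa cervix, TE8 esophageal squamous) exposed to a range of concentrations for 48 h. Viability read by WST-8. IC50 taken as 50% inhibition of viability, mean ± SD of triplicate experiments. SN-38 served as positive control. Tested up to 100 μM.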

A549 = assay: Cytotoxicity against human A549 cells assessed as reduction in cell viability incubated for 48 hrs by WST8 dye based assay; format: functional; details: A549, 48 h; method in brief: as §3
HCT-116 = assay: Cytotoxicity against human HCT116 cells assessed as reduction in cell viability incubated for 48 hrs by WST8 dye based assay; format: functional; details: HCT-116, 48 h; method in brief: as §3
Escherichia coli = assay: Antibacterial activity against Escherichia coli NBRC 3301 after 17 hrs by broth microdilution method; format: functional; details: NBRC 3301, 17 h; method in brief: as §2
HEK293 = assay: Cytotoxicity against human HEK293 cells assessed as reduction in cell viability incubated for 48 hrs by WST8 dye based assay; details: HEK293, 48 h
Method in brief: (§4)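 Adherent non-cancer cells (HEK293, Ad5-transformed embryonic kidney; MRC-5, normal diploid fibroblast) treated with graded concentrations for 48 h. WST-8 viability read-out. IC50 reported as mean ± SD of triplicate experiments. SN-38 served as positive control. Tested up to 50 μM.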

MRC5 = assay: Cytotoxicity against human MRC5 cells assessed as reduction in cell viability incubated for 48 hrs by WST8 dye based assay; details: MRC5, 48 h; method in brief: as §4
HeLa = assay: Cytotoxicity against human HeLa cells assessed as reduction in cell viability incubated for 48 hrs by WST8 dye based assay; format: functional; method in brief: as §3
Jurkat = assay: Cytotoxicity against human Jurkat cells assessed as reduction in cell viability incubated for 48 hrs by WST8 dye based assay; format: functional; method in brief: as §1
HL-60 [4] = assay: Induction of cell death in human HL60 cells assessed as reduction in cell viability at 2 uM incubated for 6 hrs after pre-treatment with caspase inhibitor Z-Asp-CH2-DCB for 1 hr by WST8 dye based assay; format: functional
HL-60 [5] = assay: Induction of DNA fragmentation in human HL60 cells at 0.5 to 5 uM after 6 hrs by […] staining-based agarose gel electrophoresis; format: functional, cell-based

SMILES | IC50 (HL-60 [1]) [µM] | MIC (Bacillus subtilis [2]) [µg/mL] | MBC (Bacillus subtilis [3]) [µg/mL] | IC50 (TE-8) [µM] | IC50 (A549) [µM] | IC50 (HCT-116) [µM] | MIC (Escherichia coli) [µg/mL] | IC50 (HEK293) [µM] | IC50 (MRC5) [µM] | IC50 (HeLa) [µM] | IC50 (Jurkat) [µM] | Activity (HL-60 [4]) | Activity (HL-60 [5])
CC1=CC(=O)[C@]2(O[C@@H]2C(=O)CC(C)C)C(=O)N1 | 1.7 | 8 (≈ 33.7 µM) | 8 (≈ 33.7 µM) | – | – | – | – | – | – | – | – | – | –
CC1=CC(=O)[C@@]2(O[C@H]2C(=O)CC(C)C)C(=O)N1 | 1.6 | 8 (≈ 33.7 µM) | 8 (≈ 33.7 µM) | – | – | – | – | – | – | – | – | – | –
CC(C)CC(=O)[C@@H]1O[C@@]12C(=O)C=C(Cc1ccccc1)NC2=O (racemic) | 37.3 | 128 (≈ 408 µM) | 128 (≈ 408 µM) | > 100 | > 100 | > 100 | > 128 | > 50 | > 50 | > 100 | > 50 | – | –
CC(C)C[C@]1(O)NC(=O)[C@]2(OC(Cc3ccccc3)=CC2=O)[C@H]1O (racemic) | 28 | > 128 | > 128 | > 100 | > 100 | > 100 | > 128 | > 50 | > 50 | > 100 | > 50 | – | –
CC1=CC(=O)[C@]2(O1)C(=O)N[C@@](O)(CC(C)C)[C@@H]2O (racemic) | > 50 | > 128 | > 128 | > 100 | > 100 | > 100 | > 128 | > 50 | > 50 | > 100 | > 50 | – | –
CC(C)CC(=O)C1Oc2cc(Cc3ccccc3)[nH]c(=O)c2O1 (racemic) | > 50 | > 128 | > 128 | > 100 | > 100 | > 100 | > 128 | > 50 | > 50 | > 100 | > 50 | – | –
CC(C)C[C@@]12NC(=O)[C@]3(O)C(=O)C[C@@](C)(O[C@@H]31)O2 (racemic) | 37.7 | > 128 | > 128 | > 100 | > 100 | > 100 | > 128 | > 50 | > 50 | > 100 | > 50 | – | –
Cc1cc2c(c(=O)[nH]1)OC(C(=O)CC(C)C)O2 (racemic) | 19.9 | > 128 | > 128 | > 100 | > 100 | > 100 | > 128 | > 50 | > 50 | > 100 | > 50 | – | –
CC1=CC(=O)C2(OC2C(=O)CC(C)C)C(=O)N1 (racemic) | 1.8 | 8 (≈ 33.7 µM) | 8 (≈ 33.7 µM) | 21.6 | 32.1 | 30.4 | > 128 | 35.9 | 33.2 | 40.5 | 8 | Active | inactive
CCc1c2c(nc3ccc(O)cc13)-c1cc3c(c(=O)n1C2)COC(=O)[C@]3(O)CC [7-ETHYL-10-HYDROXYCAMPTOTHECIN] | 2.4 | – | – | < 1 | 6.6 | < 1 | – | < 1 | 15.3 | 13.1 | < 1 | – | –
CC1(C)S[C@@H]2[C@H](NC(=O)[C@H](N)c3ccccc3)C(=O)N2[C@H]1C(=O)O [AMPICILLIN] | – | < 0.5 | < 0.5 | – | – | – | 4 (≈ 11.4 µM) | – | – | – | – | – | –
O=C(N[C@H](CO)[C@H](O)c1ccc([N+](=O)[O-])cc1)C(Cl)Cl [CHLORAMPHENICOL] | – | 4 (≈ 12.4 µM) | 64 (≈ 198 µM) | – | – | – | – | – | – | – | – | – | –
